Experimental data from ChEMBL document CHEMBL3797186, “Single Residue Substitutions That Confer Voltage-Gated Sodium Ion Channel Subtype Selectivity in the NaV1.7 Inhibitory Peptide GpTx-1” (J Med Chem, 2016).
Positions of bridges follow the written chain, without caps; N, C: chain ends. Residues, ends and D or L forms follow the SMILES beside them.

Columns and labels:
[1] = molecular target: Sodium channel protein type 9 subunit alpha (Homo sapiens, UniProt Q15858); test: Inhibition of human Nav1.7 expressed in HEK293 cells assessed as inward peak current by ion-works quattro patch clamp electrophysiology method; format: cell-based
Sequence of Sodium channel protein type 9 subunit alpha (Q15858 whole entry): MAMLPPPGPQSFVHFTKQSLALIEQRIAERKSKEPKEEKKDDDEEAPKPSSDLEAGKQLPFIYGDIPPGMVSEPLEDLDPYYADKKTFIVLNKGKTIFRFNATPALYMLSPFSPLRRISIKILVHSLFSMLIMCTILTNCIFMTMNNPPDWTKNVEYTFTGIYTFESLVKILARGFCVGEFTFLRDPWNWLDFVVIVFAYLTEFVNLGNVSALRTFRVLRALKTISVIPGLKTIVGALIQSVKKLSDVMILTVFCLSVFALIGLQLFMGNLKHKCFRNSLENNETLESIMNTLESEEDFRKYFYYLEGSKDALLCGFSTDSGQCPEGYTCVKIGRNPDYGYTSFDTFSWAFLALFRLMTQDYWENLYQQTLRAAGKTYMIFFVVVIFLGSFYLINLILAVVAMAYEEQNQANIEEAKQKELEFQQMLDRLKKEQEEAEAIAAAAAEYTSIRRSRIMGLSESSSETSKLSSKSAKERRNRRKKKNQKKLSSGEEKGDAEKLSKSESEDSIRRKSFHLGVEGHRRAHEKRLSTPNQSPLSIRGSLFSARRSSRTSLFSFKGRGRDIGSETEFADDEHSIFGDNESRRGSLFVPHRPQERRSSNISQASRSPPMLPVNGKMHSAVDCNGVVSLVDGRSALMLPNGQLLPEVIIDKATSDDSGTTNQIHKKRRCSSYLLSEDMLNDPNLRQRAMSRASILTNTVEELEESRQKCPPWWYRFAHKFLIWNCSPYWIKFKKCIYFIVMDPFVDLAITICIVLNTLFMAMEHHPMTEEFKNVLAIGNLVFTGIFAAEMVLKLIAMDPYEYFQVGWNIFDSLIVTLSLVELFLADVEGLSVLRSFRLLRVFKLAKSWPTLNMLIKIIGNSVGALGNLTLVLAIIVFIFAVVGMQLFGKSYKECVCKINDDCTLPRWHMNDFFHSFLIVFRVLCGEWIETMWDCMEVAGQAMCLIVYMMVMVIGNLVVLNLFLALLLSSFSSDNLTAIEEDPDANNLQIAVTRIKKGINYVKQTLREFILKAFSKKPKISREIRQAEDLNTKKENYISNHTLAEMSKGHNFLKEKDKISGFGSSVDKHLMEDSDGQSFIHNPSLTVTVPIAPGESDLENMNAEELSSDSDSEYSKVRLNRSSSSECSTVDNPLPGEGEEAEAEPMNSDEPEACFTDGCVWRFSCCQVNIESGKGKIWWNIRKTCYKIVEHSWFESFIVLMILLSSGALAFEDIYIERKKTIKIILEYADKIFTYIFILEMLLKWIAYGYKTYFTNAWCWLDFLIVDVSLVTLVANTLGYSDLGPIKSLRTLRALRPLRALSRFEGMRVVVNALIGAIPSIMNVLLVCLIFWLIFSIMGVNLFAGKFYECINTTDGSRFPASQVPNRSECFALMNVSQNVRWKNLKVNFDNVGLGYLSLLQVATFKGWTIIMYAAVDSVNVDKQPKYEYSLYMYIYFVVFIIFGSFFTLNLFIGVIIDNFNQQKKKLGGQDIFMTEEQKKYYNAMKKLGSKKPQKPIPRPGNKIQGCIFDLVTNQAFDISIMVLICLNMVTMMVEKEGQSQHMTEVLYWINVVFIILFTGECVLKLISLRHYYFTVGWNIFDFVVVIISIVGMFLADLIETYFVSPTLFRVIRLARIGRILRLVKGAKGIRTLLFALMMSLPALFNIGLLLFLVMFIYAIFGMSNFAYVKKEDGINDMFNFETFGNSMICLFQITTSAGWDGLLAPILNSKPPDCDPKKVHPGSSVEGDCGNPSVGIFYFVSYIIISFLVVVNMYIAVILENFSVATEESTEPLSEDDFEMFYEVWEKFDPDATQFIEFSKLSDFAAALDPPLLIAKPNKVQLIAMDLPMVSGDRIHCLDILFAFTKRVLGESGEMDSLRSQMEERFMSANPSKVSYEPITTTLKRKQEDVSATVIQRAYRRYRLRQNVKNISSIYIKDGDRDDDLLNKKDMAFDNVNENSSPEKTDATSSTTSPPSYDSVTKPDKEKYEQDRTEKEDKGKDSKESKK

[2] = molecular target: Sodium channel protein type 5 subunit alpha (Homo sapiens, UniProt Q14524); test: Inhibition of human Nav1.5 expressed in HEK293 cells assessed as inward peak current by ion-works quattro patch clamp electrophysiology method; format: cell-based
Sequence of Sodium channel protein type 5 subunit alpha (Q14524 whole entry): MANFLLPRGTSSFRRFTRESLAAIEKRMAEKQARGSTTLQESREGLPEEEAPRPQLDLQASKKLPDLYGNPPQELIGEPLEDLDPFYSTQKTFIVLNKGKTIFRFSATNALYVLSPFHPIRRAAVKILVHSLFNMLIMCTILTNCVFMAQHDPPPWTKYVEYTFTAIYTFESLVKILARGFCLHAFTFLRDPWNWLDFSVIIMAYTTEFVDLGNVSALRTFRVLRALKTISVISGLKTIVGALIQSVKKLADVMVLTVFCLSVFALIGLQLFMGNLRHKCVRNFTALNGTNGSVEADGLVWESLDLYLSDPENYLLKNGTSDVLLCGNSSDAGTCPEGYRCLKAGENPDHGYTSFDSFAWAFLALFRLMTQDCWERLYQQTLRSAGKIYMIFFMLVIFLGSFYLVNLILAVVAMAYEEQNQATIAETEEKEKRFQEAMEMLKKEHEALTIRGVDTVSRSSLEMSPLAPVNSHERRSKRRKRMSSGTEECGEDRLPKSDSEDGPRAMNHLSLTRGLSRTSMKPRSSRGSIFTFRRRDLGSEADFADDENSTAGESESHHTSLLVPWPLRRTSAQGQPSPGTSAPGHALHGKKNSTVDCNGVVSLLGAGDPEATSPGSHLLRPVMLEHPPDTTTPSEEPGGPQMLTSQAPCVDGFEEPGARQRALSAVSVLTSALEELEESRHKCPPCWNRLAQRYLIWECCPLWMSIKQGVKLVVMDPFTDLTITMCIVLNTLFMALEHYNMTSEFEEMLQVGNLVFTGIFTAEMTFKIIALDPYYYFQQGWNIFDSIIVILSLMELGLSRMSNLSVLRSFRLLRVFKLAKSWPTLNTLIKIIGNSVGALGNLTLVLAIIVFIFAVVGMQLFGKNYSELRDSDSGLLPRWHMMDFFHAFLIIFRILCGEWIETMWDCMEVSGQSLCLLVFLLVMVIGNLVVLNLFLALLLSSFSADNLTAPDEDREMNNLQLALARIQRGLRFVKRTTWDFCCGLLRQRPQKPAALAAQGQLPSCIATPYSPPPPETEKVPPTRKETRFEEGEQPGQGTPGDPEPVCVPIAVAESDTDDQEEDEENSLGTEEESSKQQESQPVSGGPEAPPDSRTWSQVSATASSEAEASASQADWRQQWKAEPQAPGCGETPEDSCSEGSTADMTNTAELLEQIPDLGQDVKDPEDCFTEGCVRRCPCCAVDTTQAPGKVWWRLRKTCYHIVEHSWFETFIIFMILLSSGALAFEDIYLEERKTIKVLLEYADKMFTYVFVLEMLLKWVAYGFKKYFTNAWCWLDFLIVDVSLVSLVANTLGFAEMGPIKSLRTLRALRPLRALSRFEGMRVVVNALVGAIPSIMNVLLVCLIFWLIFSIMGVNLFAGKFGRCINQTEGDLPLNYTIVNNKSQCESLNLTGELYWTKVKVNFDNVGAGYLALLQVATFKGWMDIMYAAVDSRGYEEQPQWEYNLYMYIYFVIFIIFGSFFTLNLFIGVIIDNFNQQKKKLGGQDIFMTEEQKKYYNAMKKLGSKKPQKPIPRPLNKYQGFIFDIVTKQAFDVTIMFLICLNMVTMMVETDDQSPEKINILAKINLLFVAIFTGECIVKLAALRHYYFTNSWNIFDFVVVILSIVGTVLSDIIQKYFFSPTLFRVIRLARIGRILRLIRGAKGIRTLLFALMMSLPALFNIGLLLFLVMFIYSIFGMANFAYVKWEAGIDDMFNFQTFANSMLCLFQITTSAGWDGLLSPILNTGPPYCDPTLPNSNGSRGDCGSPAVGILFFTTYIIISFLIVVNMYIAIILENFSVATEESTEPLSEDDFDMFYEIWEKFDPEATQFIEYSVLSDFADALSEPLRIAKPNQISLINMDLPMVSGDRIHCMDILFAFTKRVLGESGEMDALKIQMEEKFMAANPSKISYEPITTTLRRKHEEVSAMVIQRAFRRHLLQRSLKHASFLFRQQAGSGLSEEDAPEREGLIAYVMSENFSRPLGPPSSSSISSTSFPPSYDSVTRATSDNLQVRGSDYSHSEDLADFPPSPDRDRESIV
Outline: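 Stable HEK293 line expressing human NaV1.5, recorded by population patch clamp on the IonWorks Quattro.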

Row | Compound | IC50 [1] | IC50 [2]
1 | CC[C@H](C)[C@@H]1NC(=O)[C@@H]2CSSC[C@@H]3NC(=O)[C@H](C(C)C)NC(=O)[C@H](Cc4c[nH]c5ccccc45)NC(=O)[C@H](CC(N)=O)NC(=O)[C@@H]4CCCN4C(=O)[C@H](CCCNC(=N)N)NC(=O)[C@H](CSSC[C@H](NC(=O)[C@@H](N)CC(=O)O)C(=O)N[C@@H](CC(C)C)C(=O)NCC(=O)N[C@@H](Cc4ccccc4)C(=O)N[C@@H](CCSC)C(=O)N[C@@H](CCCNC(=N)N)C(=O)N[C@@H](CCCCN)C(=O)N2)NC(=O)[C@H](CSSC[C@@H](C(=O)N[C@@H](CCCCN)C(=O)N[C@@H](Cc2ccc(O)cc2)C(=O)N[C@H](C(=O)N[C@@H](Cc2ccccc2)C(N)=O)C(C)C)NC(=O)[C@H](Cc2c[nH]c4ccccc24)NC(=O)[C@H](CCCCN)NC(=O)[C@H](Cc2cnc[nH]2)NC(=O)[C@H]([C@@H](C)O)NC(=O)[C@H](CCCNC(=N)N)NC(=O)[C@H](CO)NC3=O)NC(=O)[C@H](CCCCN)NC(=O)[C@H](CC(=O)O)NC(=O)[C@H](CC(N)=O)NC(=O)[C@H](CC(=O)O)NC(=O)[C@@H]2CCCN2C1=O (H-DCLGFMRKCIPDNDKCCRPNWVCSRTHKWCKYVF-NH2; disulfide 2-17, 9-23, 16-30) | 110 nM | > 5000 nM
2 | CC[C@H](C)[C@@H]1NC(=O)[C@@H]2CSSC[C@@H]3NC(=O)[C@H](C(C)C)NC(=O)[C@H](CC(C)C)NC(=O)[C@H](CC(N)=O)NC(=O)[C@@H]4CCCN4C(=O)[C@H](CCCNC(=N)N)NC(=O)[C@H](CSSC[C@H](NC(=O)[C@@H](N)Cc4c[nH]c5ccccc45)C(=O)N[C@@H](CC(C)C)C(=O)NCC(=O)N[C@@H](Cc4ccccc4)C(=O)N[C@@H](CCSC)C(=O)N[C@@H](CCCNC(=N)N)C(=O)N[C@@H](CCCCN)C(=O)N2)NC(=O)[C@H](CSSC[C@@H](C(=O)N[C@@H](CCCCN)C(=O)N[C@@H](Cc2ccc(O)cc2)C(=O)N[C@H](C(=O)N[C@@H](Cc2ccccc2)C(N)=O)C(C)C)NC(=O)[C@H](Cc2c[nH]c4ccccc24)NC(=O)[C@H](CCCCN)NC(=O)[C@H](Cc2cnc[nH]2)NC(=O)[C@H]([C@@H](C)O)NC(=O)[C@H](CCCNC(=N)N)NC(=O)[C@H](CO)NC3=O)NC(=O)[C@H](CCCCN)NC(=O)[C@H](CC(=O)O)NC(=O)[C@H](CC(N)=O)NC(=O)[C@H](CC(=O)O)NC(=O)[C@@H]2CCCN2C1=O (H-WCLGFMRKCIPDNDKCCRPNLVCSRTHKWCKYVF-NH2; disulfide 2-17, 9-23, 16-30) | 70 nM | > 5000 nM
3 | CC[C@H](C)[C@@H]1NC(=O)[C@H]2CSSC[C@H]3NC(=O)[C@H](C(C)C)NC(=O)[C@H](CC(C)C)NC(=O)[C@H](CC(N)=O)NC(=O)[C@@H]4CCCN4C(=O)[C@H](CCCNC(=N)N)NC(=O)[C@H](CSSC[C@H](NC(=O)[C@@H](N)CC(=O)O)C(=O)N[C@@H](CC(C)C)C(=O)NCC(=O)N[C@@H](Cc4ccccc4)C(=O)N[C@@H](CCSC)C(=O)N[C@@H](CCCNC(=N)N)C(=O)N[C@@H](CCCCN)C(=O)N2)NC(=O)[C@@H](CSSC[C@@H](C(=O)N[C@@H](CCCCN)C(=O)N[C@@H](Cc2ccc(O)cc2)C(=O)N[C@H](C(=O)N[C@@H](Cc2ccccc2)C(N)=O)C(C)C)NC(=O)[C@H](Cc2c[nH]c4ccccc24)NC(=O)[C@H](C)NC(=O)[C@H](Cc2cnc[nH]2)NC(=O)[C@H]([C@@H](C)O)NC(=O)[C@H](CCCNC(=N)N)NC(=O)[C@H](CO)NC3=O)NC(=O)[C@H](CCCCN)NC(=O)[C@H](CC(=O)O)NC(=O)[C@H](CC(N)=O)NC(=O)[C@H](CC(=O)O)NC(=O)[C@@H]2CCCN2C1=O | 470 nM | > 5000 nM
4 | CC[C@H](C)[C@@H]1NC(=O)[C@@H]2CSSC[C@@H]3NC(=O)[C@H](C(C)C)NC(=O)[C@H](CC(C)C)NC(=O)[C@H](CC(N)=O)NC(=O)[C@@H]4CCCN4C(=O)[C@H](CCCNC(=N)N)NC(=O)[C@H](CSSC[C@H](NC(=O)[C@@H](N)CC(=O)O)C(=O)N[C@@H](CC(C)C)C(=O)NCC(=O)N[C@@H](Cc4ccccc4)C(=O)N[C@@H](CCSC)C(=O)N[C@@H](CCCNC(=N)N)C(=O)N[C@@H](CCCNC(=N)N)C(=O)N2)NC(=O)[C@H](CSSC[C@@H](C(=O)N[C@@H](CCCCN)C(=O)N[C@@H](Cc2ccc(O)cc2)C(=O)N[C@H](C(=O)N[C@@H](Cc2ccccc2)C(N)=O)C(C)C)NC(=O)[C@H](Cc2c[nH]c4ccccc24)NC(=O)[C@H](CCCCN)NC(=O)[C@H](Cc2cnc[nH]2)NC(=O)[C@H]([C@@H](C)O)NC(=O)[C@H](CCCNC(=N)N)NC(=O)[C@H](CO)NC3=O)NC(=O)[C@H](CCCCN)NC(=O)[C@H](CC(=O)O)NC(=O)[C@H](CC(N)=O)NC(=O)[C@H](CC(=O)O)NC(=O)[C@@H]2CCCN2C1=O (H-DCLGFMRRCIPDNDKCCRPNLVCSRTHKWCKYVF-NH2; disulfide 2-17, 9-23, 16-30) | 130 nM | > 5000 nM
5 | CC[C@@H](C)[C@H]1NC(=O)[C@H]2CSSC[C@@H]3NC(=O)[C@@H](C(C)C)NC(=O)[C@H](CC(C)C)NC(=O)[C@H](CC(N)=O)NC(=O)[C@@H]4CCCN4C(=O)[C@H](CCCNC(=N)N)NC(=O)[C@H](CSSC[C@@H](NC(=O)[C@@H](N)CC(=O)O)C(=O)N[C@H](C)C(=O)NCC(=O)N[C@@H](Cc4ccccc4)C(=O)N[C@H](CCSC)C(=O)N[C@@H](CCCNC(=N)N)C(=O)N[C@@H](CCCCN)C(=O)N2)NC(=O)[C@@H](CSSC[C@@H](C(=O)N[C@@H](CCCCN)C(=O)N[C@@H](Cc2ccc(O)cc2)C(=O)N[C@H](C(=O)N[C@@H](Cc2ccccc2)C(N)=O)C(C)C)NC(=O)[C@@H](Cc2c[nH]c4ccccc24)NC(=O)[C@H](CCCCN)NC(=O)[C@H](Cc2cnc[nH]2)NC(=O)[C@@H]([C@H](C)O)NC(=O)[C@@H](CCCNC(=N)N)NC(=O)[C@H](CO)NC3=O)NC(=O)[C@@H](CCCCN)NC(=O)[C@H](CC(=O)O)NC(=O)[C@@H](CC(N)=O)NC(=O)[C@H](CC(=O)O)NC(=O)[C@@H]2CCCN2C1=O | 430 nM | > 5000 nM
6 | CC[C@H](C)[C@@H]1NC(=O)[C@@H]2CSSC[C@@H]3NC(=O)[C@H](C(C)C)NC(=O)[C@H](CC(C)C)NC(=O)[C@H](CC(N)=O)NC(=O)[C@@H]4CCCN4C(=O)[C@H](CCCNC(=N)N)NC(=O)[C@H](CSSC[C@H](NC(=O)[C@@H](N)CC(=O)O)C(=O)N[C@@H](CC(C)C)C(=O)NCC(=O)N[C@@H](Cc4ccccc4)C(=O)N[C@@H](CCSC)C(=O)N[C@@H](CCCNC(=N)N)C(=O)N[C@@H](CCCCN)C(=O)N2)NC(=O)[C@H](CSSC[C@@H](C(=O)N[C@@H](CCCCN)C(=O)N[C@@H](Cc2ccc(O)cc2)C(=O)N[C@H](C(=O)N[C@@H](Cc2ccccc2)C(N)=O)C(C)C)NC(=O)[C@H](CCCCN)NC(=O)[C@H](CCCCN)NC(=O)[C@H](Cc2cnc[nH]2)NC(=O)[C@H]([C@@H](C)O)NC(=O)[C@H](CCCNC(=N)N)NC(=O)[C@H](CO)NC3=O)NC(=O)[C@H](CCCCN)NC(=O)[C@H](CC(=O)O)NC(=O)[C@H](CC(N)=O)NC(=O)[C@H](CC(=O)O)NC(=O)[C@@H]2CCCN2C1=O (H-DCLGFMRKCIPDNDKCCRPNLVCSRTHKKCKYVF-NH2; disulfide 2-17, 9-23, 16-30) | > 5000 nM | > 5000 nM
7 | CC[C@H](C)[C@@H]1NC(=O)[C@@H]2CSSC[C@@H]3NC(=O)[C@H](C(C)C)NC(=O)[C@H](CC(C)C)NC(=O)[C@H](CC(N)=O)NC(=O)[C@@H]4CCCN4C(=O)[C@H](CCCNC(=N)N)NC(=O)[C@H](CSSC[C@H](NC(=O)[C@@H](N)CC(=O)O)C(=O)N[C@@H](CC(C)C)C(=O)NCC(=O)N[C@@H](Cc4ccccc4)C(=O)N[C@@H](CCSC)C(=O)N[C@@H](CCCNC(=N)N)C(=O)N[C@@H](CCCCN)C(=O)N2)NC(=O)[C@H](CSSC[C@@H](C(=O)N[C@@H](CCCCN)C(=O)N[C@@H](Cc2ccc(O)cc2)C(=O)N[C@H](C(=O)N[C@@H](Cc2ccccc2)C(N)=O)C(C)C)NC(=O)[C@H](Cc2c[nH]c4ccccc24)NC(=O)[C@H](CCCCN)NC(=O)[C@H](Cc2cnc[nH]2)NC(=O)[C@H]([C@@H](C)O)NC(=O)[C@H](CCCNC(=N)N)NC(=O)[C@H](CO)NC3=O)NC(=O)[C@H](CCCCN)NC(=O)[C@H](CC(=O)O)NC(=O)[C@H](CC(N)=O)NC(=O)[C@H](Cc2c[nH]c3ccccc23)NC(=O)[C@@H]2CCCN2C1=O (H-DCLGFMRKCIPWNDKCCRPNLVCSRTHKWCKYVF-NH2; disulfide 2-17, 9-23, 16-30) | 60 nM | > 5000 nM
8 | CC[C@H](C)[C@@H]1NC(=O)[C@@H]2CSSC[C@@H]3NC(=O)[C@H](C(C)C)NC(=O)[C@H](CC(C)C)NC(=O)[C@H](CC(N)=O)NC(=O)[C@@H]4CCCN4C(=O)[C@H](CCCNC(=N)N)NC(=O)[C@H](CSSC[C@H](NC(=O)[C@@H](N)CC(=O)O)C(=O)N[C@@H](CC(C)C)C(=O)NCC(=O)N[C@@H](Cc4ccccc4)C(=O)N[C@@H](CCSC)C(=O)N[C@@H](CCCNC(=N)N)C(=O)N[C@@H](CCCCN)C(=O)N2)NC(=O)[C@H](CSSC[C@@H](C(=O)N[C@@H](Cc2c[nH]c4ccccc24)C(=O)N[C@@H](Cc2ccc(O)cc2)C(=O)N[C@H](C(=O)N[C@@H](Cc2ccccc2)C(N)=O)C(C)C)NC(=O)[C@H](Cc2c[nH]c4ccccc24)NC(=O)[C@H](CCCCN)NC(=O)[C@H](Cc2c[nH]cn2)NC(=O)[C@H]([C@@H](C)O)NC(=O)[C@H](CCCNC(=N)N)NC(=O)[C@H](CO)NC3=O)NC(=O)[C@H](CCCCN)NC(=O)[C@H](CC(=O)O)NC(=O)[C@H](CC(N)=O)NC(=O)[C@H](CC(=O)O)NC(=O)[C@@H]2CCCN2C1=O (H-DCLGFMRKCIPDNDKCCRPNLVCSRTHKWCWYVF-NH2; disulfide 2-17, 9-23, 16-30) | > 4900 nM | > 5000 nM
